Source: ChEMBL document CHEMBL4689842, “EUbOPEN Chemogenomics Library wave 1” (2021)

System: U2OS
Assay: Multiplex assay against U2OS
Format: toxicity, cell-based
Details: human
Method in brief: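 Four dyes were applied at seeding to live cells: Hoechst33342, BioTracker Green Microtubule Cytoskeleton Dye, MitoTracker Red and Annexin V Alexa Fluor 680. Imaging after compound addition used a CQ1 microscope at 37°C and 5% CO2. CellPathfinder machine-learning gating then sorted cells into Hoechst high-intensity objects or normal cells, normal cells into healthy, pyknosed or fragmented nuclei, and pyknosed cells into mitotic or apoptotic, with tubulin, mitochondrial-mass and membrane-permeability phenotypes given as per cents of healthy-nucleus cells.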

[1] = 12 h, 1 µM, compound concentration 1 uM, replicate 1
[2] = 12 h, 1 µM, compound concentration 1 uM, replicate 2
[3] = 12 h, 10 µM, compound concentration 10 uM, replicate 1
[4] = 12 h, 10 µM, compound concentration 10 uM, replicate 2
[5] = 24 h, 1 µM, compound concentration 1 uM, replicate 1
[6] = 24 h, 1 µM, compound concentration 1 uM, replicate 2
[7] = 24 h, 10 µM, compound concentration 10 uM, replicate 1
[8] = 24 h, 10 µM, compound concentration 10 uM, replicate 2
[9] = 48 h, 1 µM, compound concentration 1 uM, replicate 1
[10] = 48 h, 1 µM, compound concentration 1 uM, replicate 2
[11] = 48 h, 10 µM, compound concentration 10 uM, replicate 1
[12] = 48 h, 10 µM, compound concentration 10 uM, replicate 2

CCCn1c(=O)c2[nH]c(C34CC5CC(CC3C5)C4)nc2n(CCC)c1=O [ROLOFYLLINE]
Population Apoptotic (%) [1]: 50%
Population Fragmented Nuclei (%) [1]: 14%
Population Healthy Nuclei (%) [1]: 77%
Population Hoechst High Intensity Objects (%) [1]: 7%
Population Membrane Permeable-Phenotype (%) [1]: 9%
Population Mitochondria Different-Phenotype (%) [1]: 8%
Population Mitotic Cells (%) [1]: 50%
Population Normal (%) [1]: 92%
Population Pyknosed Nuclei (%) [1]: 8%
Population Tubulin-Different-Phenotype (%) [1]: 18%
Total Cell Count [1]: 123
Population Apoptotic (%) [2]: 71%
Population Fragmented Nuclei (%) [2]: 4%
Population Healthy Nuclei (%) [2]: 88%
Population Hoechst High Intensity Objects (%) [2]: 3%
Population Membrane Permeable-Phenotype (%) [2]: 12%
Population Mitochondria Different-Phenotype (%) [2]: 15%
Population Mitotic Cells (%) [2]: 28%
Population Normal (%) [2]: 96%
Population Pyknosed Nuclei (%) [2]: 7%
Population Tubulin-Different-Phenotype (%) [2]: 20%
Total Cell Count [2]: 81
Population Apoptotic (%) [3]: 58%
Population Fragmented Nuclei (%) [3]: 7%
Population Healthy Nuclei (%) [3]: 76%
Population Hoechst High Intensity Objects (%) [3]: 13%
Population Membrane Permeable-Phenotype (%) [3]: 32%
Population Mitochondria Different-Phenotype (%) [3]: 80%
Population Mitotic Cells (%) [3]: 41%
Population Normal (%) [3]: 86%
Population Pyknosed Nuclei (%) [3]: 17%
Population Tubulin-Different-Phenotype (%) [3]: 97%
Population Apoptotic (%) [4]: 55%
Population Fragmented Nuclei (%) [4]: 13%
Population Healthy Nuclei (%) [4]: 74%
Population Hoechst High Intensity Objects (%) [4]: 3%
Population Membrane Permeable-Phenotype (%) [4]: 46%
Population Mitochondria Different-Phenotype (%) [4]: 73%
Population Mitotic Cells (%) [4]: 44%
Population Normal (%) [4]: 96%
Population Pyknosed Nuclei (%) [4]: 12%
Population Tubulin-Different-Phenotype (%) [4]: 100%
Total Cell Count [4]: 99
Population Apoptotic (%) [5]: 50%
Population Fragmented Nuclei (%) [5]: 9%
Population Healthy Nuclei (%) [5]: 74%
Population Hoechst High Intensity Objects (%) [5]: 2%
Population Membrane Permeable-Phenotype (%) [5]: 5%
Population Mitochondria Different-Phenotype (%) [5]: 5%
Population Mitotic Cells (%) [5]: 50%
Population Normal (%) [5]: 97%
Population Pyknosed Nuclei (%) [5]: 15%
Population Tubulin-Different-Phenotype (%) [5]: 10%
Total Cell Count [5]: 136
Population Apoptotic (%) [6]: 40%
Population Fragmented Nuclei (%) [6]: 7%
Population Healthy Nuclei (%) [6]: 88%
Population Hoechst High Intensity Objects (%) [6]: 5%
Population Membrane Permeable-Phenotype (%) [6]: 6%
Population Mitochondria Different-Phenotype (%) [6]: 11%
Population Mitotic Cells (%) [6]: 60%
Population Normal (%) [6]: 94%
Population Pyknosed Nuclei (%) [6]: 4%
Population Tubulin-Different-Phenotype (%) [6]: 15%
Total Cell Count [6]: 83
Population Apoptotic (%) [7]: 60%
Population Fragmented Nuclei (%) [7]: 13%
Population Healthy Nuclei (%) [7]: 60%
Population Hoechst High Intensity Objects (%) [7]: 10%
Population Membrane Permeable-Phenotype (%) [7]: 38%
Population Mitochondria Different-Phenotype (%) [7]: 84%
Population Mitotic Cells (%) [7]: 39%
Population Normal (%) [7]: 89%
Population Pyknosed Nuclei (%) [7]: 26%
Population Tubulin-Different-Phenotype (%) [7]: 98%
Total Cell Count [7]: 105
Population Apoptotic (%) [8]: 56%
Population Fragmented Nuclei (%) [8]: 9%
Population Healthy Nuclei (%) [8]: 58%
Population Hoechst High Intensity Objects (%) [8]: 5%
Population Membrane Permeable-Phenotype (%) [8]: 41%
Population Mitochondria Different-Phenotype (%) [8]: 81%
Population Mitotic Cells (%) [8]: 43%
Population Normal (%) [8]: 94%
Population Pyknosed Nuclei (%) [8]: 31%
Population Tubulin-Different-Phenotype (%) [8]: 100%
Total Cell Count [8]: 120
Population Apoptotic (%) [9]: 72%
Population Fragmented Nuclei (%) [9]: 9%
Population Healthy Nuclei (%) [9]: 78%
Population Hoechst High Intensity Objects (%) [9]: 4%
Population Membrane Permeable-Phenotype (%) [9]: 2%
Population Mitochondria Different-Phenotype (%) [9]: 10%
Population Mitotic Cells (%) [9]: 27%
Population Normal (%) [9]: 95%
Population Pyknosed Nuclei (%) [9]: 12%
Population Tubulin-Different-Phenotype (%) [9]: 10%
Total Cell Count [9]: 168
Population Apoptotic (%) [10]: 43%
Population Fragmented Nuclei (%) [10]: 5%
Population Healthy Nuclei (%) [10]: 84%
Population Hoechst High Intensity Objects (%) [10]: 2%
Population Membrane Permeable-Phenotype (%) [10]: 8%
Population Mitochondria Different-Phenotype (%) [10]: 21%
Population Mitotic Cells (%) [10]: 56%
Population Normal (%) [10]: 97%
Population Pyknosed Nuclei (%) [10]: 9%
Population Tubulin-Different-Phenotype (%) [10]: 17%
Total Cell Count [10]: 103
Population Apoptotic (%) [11]: 69%
Population Fragmented Nuclei (%) [11]: 18%
Population Healthy Nuclei (%) [11]: 43%
Population Hoechst High Intensity Objects (%) [11]: 12%
Population Membrane Permeable-Phenotype (%) [11]: 35%
Population Mitochondria Different-Phenotype (%) [11]: 60%
Population Mitotic Cells (%) [11]: 30%
Population Normal (%) [11]: 87%
Population Pyknosed Nuclei (%) [11]: 37%
Population Tubulin-Different-Phenotype (%) [11]: 96%
Total Cell Count [11]: 157
Population Apoptotic (%) [12]: 66%
Population Fragmented Nuclei (%) [12]: 19%
Population Healthy Nuclei (%) [12]: 39%
Population Hoechst High Intensity Objects (%) [12]: 4%
Population Membrane Permeable-Phenotype (%) [12]: 81%
Population Mitochondria Different-Phenotype (%) [12]: 68%
Population Mitotic Cells (%) [12]: 33%
Population Normal (%) [12]: 95%
Population Pyknosed Nuclei (%) [12]: 40%
Population Tubulin-Different-Phenotype (%) [12]: 100%
Total Cell Count [12]: 168
